Laboratory results published in ChEMBL document CHEMBL2417509, “Synthesis and biological evaluation of prodigiosene conjugates of porphyrin, estrone and 4-hydroxytamoxifen” (2013).

Assays:
Type in all cases: functional
RXF 393 = experiment: Cytotoxicity against human RXF393 cells after 2 days by sulforhodamine B assay; details: RXF 393, 48 h
Outline: (§1)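 NCI60 multi-dose screen, 59 human tumour lines available. Cells exposed to compound across a 5-log mol/L concentration range for 2 days, then fixed and stained with sulphorhodamine B, optical density read. Growth inhibition calculated against time-zero control and untreated cells. GI50 derived from the dose series, average of two replicates.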

NCI-H322M = experiment: Cytotoxicity against human NCI-H322M cells after 2 days by sulforhodamine B assay; details: 48 h; outline: as §1
SK-MEL-28 = experiment: Cytotoxicity against human SK-MEL-28 cells after 2 days by sulforhodamine B assay; details: SK-MEL-28, 48 h; outline: as §1
SNB-19 = experiment: Cytotoxicity against human SNB19 cells after 2 days by sulforhodamine B assay; details: SNB-19, 48 h
Outline: (§2)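 NCI DTP NCI60 multi-dose screen (59 human tumour lines available). Cells exposed to compound over a 5-log mol/L concentration range for 2 days, then fixed and stained with sulphorhodamine B, with optical density read. Growth inhibition calculated relative to time-zero cells and untreated cells, giving GI50 (half-maximal growth inhibition concentration). Average of two replicates.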

[1] = Cytotoxicity against human NCI-ADR-RES cells after 2 days by sulforhodamine B assay; details: 48 h; outline: as §1
U-251 = experiment: Cytotoxicity against human U251 cells after 2 days by sulforhodamine B assay; details: U-251, 48 h; outline: as §2
SK-OV-3 = experiment: Cytotoxicity against human SKOV3 cells after 2 days by sulforhodamine B assay; details: SK-OV-3, 48 h; outline: as §1
A498 = experiment: Cytotoxicity against human A498 cells after 2 days by sulforhodamine B assay; details: A498, 48 h; outline: as §1
MDA-MB-468 = experiment: Cytotoxicity against human MDA-MB-468 cells after 2 days by sulforhodamine B assay; details: MDA-MB-468, 48 h; outline: as §1
HL-60(TB) = experiment: Cytotoxicity against human HL-60(TB) cells after 2 days by sulforhodamine B assay; details: HL-60, 48 h
Outline: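 NCI60 multi-dose screen: cells exposed to compound over a 5-log mol/L concentration range for 2 days, then fixed and stained with sulphorhodamine B and optical density read. Growth inhibition calculated relative to time-zero control and untreated cells; GI50 reported as average of two replicates.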

786-0 = experiment: Cytotoxicity against human 786-0 cells after 2 days by sulforhodamine B assay; details: 786-0, 48 h; outline: as §1
SNB-75 = experiment: Cytotoxicity against human SNB75 cells after 2 days by sulforhodamine B assay; details: SNB-75, 48 h; outline: as §2
IGROV-1 = experiment: Cytotoxicity against human IGROV1 cells after 2 days by sulforhodamine B assay; details: IGROV-1, 48 h; outline: as §1
LOX IMVI = experiment: Cytotoxicity against human LOXIMVI cells after 2 days by sulforhodamine B assay; details: 48 h; outline: as §1
BT-549 = experiment: Cytotoxicity against human BT549 cells after 2 days by sulforhodamine B assay; details: BT-549, 48 h; outline: as §1
MOLT-4 = experiment: Cytotoxicity against human MOLT4 cells after 2 days by sulforhodamine B assay; details: MOLT-4, 48 h; outline: as §1
HT-29 = experiment: Cytotoxicity against human HT-29 cells after 2 days by sulforhodamine B assay; details: HT-29, 48 h; outline: as §1
SK-MEL-5 = experiment: Cytotoxicity against human SK-MEL-5 cells after 2 days by sulforhodamine B assay; details: SK-MEL-5, 48 h; outline: as §1
SF-268 = experiment: Cytotoxicity against human SF268 cells after 2 days by sulforhodamine B assay; details: SF-268, 48 h; outline: as §1
NCI-H23 = experiment: Cytotoxicity against human NCI-H23 cells after 2 days by sulforhodamine B assay; details: NCI-H23, 48 h; outline: as §1
UACC-62 = experiment: Cytotoxicity against human UACC62 cells after 2 days by sulforhodamine B assay; details: UACC-62, 48 h; outline: as §2
T47D = experiment: Cytotoxicity against human T47D cells after 2 days by sulforhodamine B assay; details: 48 h; outline: as §2
HCC 2998 = experiment: Cytotoxicity against human HCC2998 cells after 2 days by sulforhodamine B assay; details: HCC 2998, 48 h; outline: as §1
NCI-H522 = experiment: Cytotoxicity against human NCI-H522 cells after 2 days by sulforhodamine B assay; details: NCI-H522, 48 h; outline: as §1
HOP-92 = experiment: Cytotoxicity against human HOP92 cells after 2 days by sulforhodamine B assay; details: HOP-92, 48 h; outline: as §1
MDA-MB-231 = experiment: Cytotoxicity against human MDA-MB-231 cells after 2 days by sulforhodamine B assay; details: MDA-MB-231, 48 h; outline: as §1
RPMI-8226 = experiment: Cytotoxicity against human RPMI8226 cells after 2 days by sulforhodamine B assay; details: RPMI-8226, 48 h; outline: as §1
M14 = experiment: Cytotoxicity against human M14 cells after 2 days by sulforhodamine B assay; details: M14, 48 h; outline: as §1
[2] = read-out: LC50 (the source's name)

## COc1cc(-c2ccc[nH]2)[nH]c1/C=C1\N=C(C)C(C(=O)CCC(=O)Oc2ccc3c(c2)CC[C@@H]2[C@@H]3CC[C@]3(C)C(=O)CC[C@@H]23)=C1C
RXF 393
  GI50: 11.7 µM
  LC50 (concentration killing 50% of cells): > 100 µM
  TGI: > 100 µM
NCI-H322M
  GI50: 32.6 µM
  LC50 (concentration killing 50% of cells): > 100 µM
  TGI: > 100 µM
SK-MEL-28
  GI50: 75 µM
  LC50: > 100 µM
  TGI: > 100 µM
SNB-19
  GI50: 18.4 µM
  TGI: > 100 µM
SNB-19; [2]
  CC50: > 100 µM
[1]
  GI50: 13.1 µM
  TGI: > 100 µM
[1]; [2]
  CC50: > 100 µM
U-251
  GI50: 3.41 µM
  LC50: > 100 µM
  TGI: > 100 µM
SK-OV-3
  GI50: > 100 µM
  LC50 (concentration killing 50% of starting cells): > 100 µM
  TGI: > 100 µM
A498
  GI50: 8.49 µM
  LC50: > 100 µM
  TGI: 59.1 µM
MDA-MB-468
  GI50: 17 µM
  LC50: > 100 µM
  TGI: > 100 µM
HL-60(TB)
  GI50: 55.8 µM
  TGI: > 100 µM
HL-60(TB); [2]
  CC50: > 100 µM
786-0
  GI50: 5.99 µM
  LC50 (concentration killing 50% of cells): > 100 µM
  TGI: 40 µM
SNB-75
  GI50: 59.1 µM
  LC50 (concentration killing 50% of starting cells): > 100 µM
  TGI: > 100 µM
IGROV-1
  GI50: 8.4 µM
  LC50: > 100 µM
  TGI: > 100 µM
LOX IMVI
  GI50: 1.17 µM
  LC50: 21.2 µM
  TGI: 3.56 µM
BT-549
  GI50: 15.6 µM
  LC50 (concentration killing 50% of cells present at time zero): > 100 µM
  TGI: > 100 µM
MOLT-4
  GI50: 2.72 µM
  TGI: > 100 µM
MOLT-4; [2]
  CC50: > 100 µM
HT-29
  GI50: 0.87 µM
  LC50: > 100 µM
  TGI: > 100 µM
SK-MEL-5
  GI50: 3.5 µM
  LC50 (concentration killing 50% of cells): 68.8 µM
  TGI: 19.6 µM
SF-268
  GI50: 5.62 µM
  LC50 (concentration killing 50% of cells): > 100 µM
  TGI: > 100 µM
NCI-H23
  GI50: 9.8 µM
  LC50 (concentration killing 50% of cells): > 100 µM
  TGI: > 100 µM
UACC-62
  GI50: 3.71 µM
  TGI: 17.6 µM
UACC-62; [2]
  CC50: 65.1 µM
T47D
  GI50: 15.4 µM
  LC50 (concentration killing 50% of cells): > 100 µM
  TGI: > 100 µM
HCC 2998
  GI50: 17 µM
  LC50 (50% lethal concentration): > 100 µM
  TGI: > 100 µM
NCI-H522
  GI50: 4.68 µM
  LC50: > 100 µM
  TGI: 60.1 µM
HOP-92
  GI50: 2.23 µM
  TGI: 19.4 µM
HOP-92; [2]
  CC50: > 100 µM
MDA-MB-231
  GI50: 0.27 µM
  LC50: 23 µM
  TGI: 1.21 µM
RPMI-8226
  GI50: 6.86 µM
  LC50 (concentration killing 50% of cells present at time zero): > 100 µM
  TGI: > 100 µM
M14
  GI50: 12.4 µM
  TGI: 33.4 µM
M14; [2]
  CC50: 91.2 µM
